Our source for the Activity values is ChEMBL document CHEMBL1158563, “Identification of benzimidazole-based inhibitors of the mitogen activated kinase-5 signaling pathway” (2010).

Molecules are shown by their SMILES.

This test deals with T1, Dual specificity mitogen-activated protein kinase kinase 5 (Homo sapiens) (UniProt Q13163).
T1 sequence (whole entry): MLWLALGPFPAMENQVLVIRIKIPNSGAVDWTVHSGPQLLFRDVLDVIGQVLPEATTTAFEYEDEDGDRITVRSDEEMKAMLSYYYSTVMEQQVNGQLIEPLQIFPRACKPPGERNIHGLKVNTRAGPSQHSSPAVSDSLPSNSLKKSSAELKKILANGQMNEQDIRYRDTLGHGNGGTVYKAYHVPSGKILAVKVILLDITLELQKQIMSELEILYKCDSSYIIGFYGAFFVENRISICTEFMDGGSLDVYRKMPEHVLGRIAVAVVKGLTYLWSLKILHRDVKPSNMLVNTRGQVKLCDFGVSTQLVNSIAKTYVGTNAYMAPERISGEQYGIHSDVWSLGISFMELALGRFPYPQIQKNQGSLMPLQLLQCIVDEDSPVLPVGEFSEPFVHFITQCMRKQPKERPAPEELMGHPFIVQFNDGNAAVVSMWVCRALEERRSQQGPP
Put plainly: Inhibition of EGF-induced MEK5-mediated ERK5 phosphorylation in human HEK293 cells at 10 uM treated after 30 mins EGF challenge measured after 30 mins by Western blot analysis relative to control. It is filed as cell-based. Set-up: scale not given: the % may be the effect or the level left. An outline of the steps: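 HEK293 cells were grown in medium with 10% heat-inactivated FBS and 0.5% penicillin/streptomycin at 37 °C, 5% CO2. They were stimulated with 50 ng/mL EGF, then given 10 µM compound (final) 30 min later, and lysed 30 min after that in 1% Triton buffer. 60 µg protein was run on 10% SDS gels and blotted for pERK1/2 (1:1000) or pERK5 (1:500).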
On the technique in general: Immunoblotting shows a protein as a band on a membrane.

As to `c1ccc(CNc2cc(Cc3ccccc3)cc3c2ncn3C2CCCC2)cc1`, the Activity amounted to 78%.

Consider `COc1cc(NCc2ccccc2)c2ncn(Cc3ccccc3)c2c1`, for which the Activity is 136%.
